Bioassay records from PubChem.
Sampled rows, rich in hits. Any-hit rate of the full collection: about 3.3%.
5HT1E ag = 5-HT1E (human) receptor agonism; CHO 5-HT1E Ga15 NFAT-bla reporter, FRET; 0% DMSO wells, 100% control agonist wells; activation, % at 6 µM; 0.69% of 65,000 active;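 active = activation above a set limit, the screen-wide mean activation plus 3 SD, cut at about 8.5% in these data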;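 note: 100% = positive control agonist at 1 µM giving full maximal response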
Target sequence (P28566 whole entry, looked up): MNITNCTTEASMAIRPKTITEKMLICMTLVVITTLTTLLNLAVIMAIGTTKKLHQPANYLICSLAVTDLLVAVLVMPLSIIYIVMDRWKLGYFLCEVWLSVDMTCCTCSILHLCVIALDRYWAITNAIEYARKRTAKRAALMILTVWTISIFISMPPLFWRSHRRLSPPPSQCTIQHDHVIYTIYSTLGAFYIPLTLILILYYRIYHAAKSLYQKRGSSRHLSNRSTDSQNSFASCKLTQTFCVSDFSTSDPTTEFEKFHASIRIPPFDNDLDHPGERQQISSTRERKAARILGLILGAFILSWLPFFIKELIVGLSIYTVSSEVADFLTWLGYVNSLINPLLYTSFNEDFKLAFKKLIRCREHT
HEK293 NFkB inh = lowers PMA/ionomycin-induced NF-kB signal in HEK293 cells | 0.21% of 62,000 active | inhibition, % at 3 µM | AID 465 | HEK-293 NF-kB luciferase reporter, luminescence;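 active = inhibition above the mean of all tested compounds plus 3 SD, cut at about 40% in these data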;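 note: 0% = stimulated DMSO wells and 100% = 10 µM reference inhibitor 5653914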
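Material: HEK-293 cells with stable firefly luciferase reporter driven by four HIV NF-kB elements / Also added: PMA plus ionomycin mix as NF-kB-activating stimulus / Compound dosing: 3 µM once, 0.30% DMSO / Times: 1 h pretreatment, 16 h stimulation, 37 °C / Signal: luminescence / Evaluation: per-plate % inhibition versus controls / Benchmarks: DMSO and 10 µM reference inhibitor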
5HT1a ag = 5-HT1a (human) receptor agonism; CHO 5-HT1a Ga15 NFAT-bla reporter, FRET ratio; 0% basal, 100% maximal reference agonist; activation, % at 10 µM; 0.56% of 65,000 active; AID 567;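 active = activation above the screen-wide mean activation plus 3 SD, cut at about 19% in these data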;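 note: 0% = DMSO wells and 100% = 5-CT at EC100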
5-HT1A blocker = blocks the human serotonin 5-HT1a receptor; CHO 5-HT1a Ga15 NFAT-bla reporter, antagonist mode; inhibition, % at 10 µM; 0.68% of 62,000 active; AID 612;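 active = inhibition above the mean of all tested compounds plus 3 SD, cut at about 43% in these data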;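 note: receptor stimulated by 5-CT agonist at 100 nM near EC80; beta-lactamase reporter measured by ratiometric fluorescence of a cleavable substrate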
HTR1E antagonist = 5-HT1E (human) receptor antagonism. 0.99% of 65,000 active. inhibition, % at 6 µM. CHO 5-HT1E Ga15 NFAT-bla reporter, FRET, antagonist. P28566;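 active = inhibition above a set limit, the mean inhibition across every tested compound plus 3 SD, cut at about 29% in these data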;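 note: signal is the 460 over 535 nm emission ratio of beta-lactamase substrate; 0% = agonist plus DMSO wells and 100% = wells without agonist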
Jurkat tox 60K = cytotoxic compounds reducing Jurkat cell viability. Jurkat E6.1 viability, ATP luminescence, 48 h. 1.2% of 56,000 active. inhibition, % at 4 µM;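 active = inhibition above the mean inhibition of all tested compounds plus 3 SD, cut at about 28% in these data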
Active calls of the source: *; / = not tested or not shown.

SMILES	5HT1E ag	HEK293 NFkB inh	5HT1a ag	5-HT1A blocker	HTR1E antagonist	Jurkat tox 60K
CC(C)c1nc2oc3c(NCc4cccnc4)ncnc3c2c2c1CCC2	-0.8	15.5	1.4	-10.9	30.2*	4.3
COc1ccc(C(=O)N2CCCC2)cc1	-0.5	17.6	-1.5	3.2	-9.5	5.3
Cc1nc(SCc2nc3ccccc3[nH]2)c2oc3ccccc3c2n1	0.4	12.7	-0.1	31.7	39.3*	0.1
CC(=O)Oc1ccc(N2C(=O)C3C(C2=O)C2(C)C=CC3(C)O2)cc1 (configuration not stated)	-0.5	2.0	-6.4	84.7*	63.8*	19.7
O=C(Cc1cccs1)Nc1nc2c(s1)CCCC2	0.1	45.7*	-0.8	-7.0	5.1	38.3*
CCN(C1CCCCC1)S(=O)(=O)c1ccc(S(=O)(=O)NCc2ccncc2)cc1	0.3	34.6	-0.6	-11.1	-4.0	68.7*
COc1ccc(C(c2c(O)ccc3ccccc23)N2CCOCC2)c(OC)c1 (configuration not stated)	-0.8	-14.4	-6.7	106.7*	16.3	5.9
CSc1ccccc1NC(=O)c1cccnc1	48.1*	0.6	-0.6	-12.2	-2.9	-4.6
COc1ccc(NC(=O)Cn2c(=O)sc3ccccc32)c(OC)c1	0.1	5.3	-4.4	17.5	1.8	0.9
CCOc1ccc(C(=O)c2ccc(OCC)c(N)c2)cc1N	-0.4	5.5	-3.2	12.6	0.6	12.5
CC1(C)COCN1S(=O)(=O)c1ccc(C(=O)Nc2nnc(-c3ccc(Cl)s3)o2)cc1	1.1	38.6	1.0	3.2	7.6	16.6
N=c1c(C(=O)NCc2ccc(F)cc2)cc2c(=O)n3ccccc3nc2n1CCCN1CCOCC1	3.9	24.5	31.3*	-8.6	-5.0	10.1
O=C(CSc1ccc2nnc(-c3ccccn3)n2n1)NCc1ccco1	0.1	11.6	-1.9	5.8	-7.4	-3.0
COCCN1CCN(c2c(C)c(C)nc3cc(-c4cccc(OC)c4)nn23)CC1	0.3	8.5	0.5	2.8	1.9	/
COc1c[nH]n(C2CCCCC2)c(=O)c1=O	1.8	-6.1	-1.3	-7.2	-4.0	-1.7
O=C(CN(c1ccc(F)cc1)S(=O)(=O)c1ccc2c(c1)OCCO2)N1CCOCC1	0.7	4.3	-0.8	-2.1	-2.3	-4.7
CC(C)N1CC=C2C(C#N)=C(N)C(C#N)(C#N)C(c3ccccc3)C2C1 (configuration not stated)	3.8	/	25.8*	/	1.6	/
O=c1c2[nH]c3ccc(F)cc3c2ncn1CCCN1CCOCC1	-0.1	4.3	-0.5	-3.4	-0.6	-4.5
Cc1ccc(NS(=O)(=O)c2cc(C(=O)N3CCOCC3)ccc2C)cc1	-0.3	5.9	1.2	10.9	4.2	2.3
COc1ccc(Cn2nnnc2C(c2ccc(N(C)C)cc2)N2CCC(C)CC2)cc1 (configuration not stated)	1.4	20.4	2.6	43.5*	9.9	-4.7
CC(C)Oc1ccc(C2C(C(=O)c3ccco3)=C(O)C(=O)N2CCCN(C)C)cc1 (configuration not stated)	0.6	5.0	0.4	-13.0	-7.6	-3.9
C=CCn1cnc2c(c1=O)c1nc3ccccc3nc1n2-c1ccc(Cl)cc1	0.1	/	0.8	/	-0.9	/
COc1ccc(/C(O)=C2/C(=O)C(=O)N(CCCN(C)C)C2c2ccc(C)o2)cc1Cl (configuration not stated)	-0.3	/	-2.6	/	0.6	/
CCOc1ccc2nc(-c3ccccc3)[nH]c2c1	-0.8	-31.8	0.9	20.5	10.7	76.1*
Cc1c(OC(=O)CNC(=O)OC(C)(C)C)ccc2c3c(c(=O)oc12)CCC3	1.3	1.3	-1.1	-17.3	-1.7	-4.1
SMILES	5HT1E ag	HEK293 NFkB inh	5HT1a ag	5-HT1A blocker	HTR1E antagonist	Jurkat tox 60K
Cc1cccc(-c2nnc3n2N=C(c2ccccc2Br)CS3)c1	1.6	-3.5	-5.4	15.8	30.9*	11.6
CC1CCCN(c2ncnc3c2cnn3-c2ccc(Cl)cc2)C1 (configuration not stated)	0.5	71.0*	1.3	-12.8	7.5	-6.6
COc1ccc2cc(CN(CC3COCCO3)S(=O)(=O)c3ccc(Cl)cc3)c(=O)[nH]c2c1 (configuration not stated)	-0.3	3.1	0.9	-5.3	-4.1	-0.3
CC(C)c1nnc(NC(=O)Cn2nc(-c3ccc4c(c3)OCCO4)ccc2=O)s1	13.9*	14.9	-2.4	-0.7	-0.4	9.9
O=C(CN1CCN(S(=O)(=O)c2ccc(Cl)cc2)CC1)Nc1ccc2c(c1)OCO2	-0.6	10.1	-1.9	-5.7	3.6	-0.1
CCCn1c2ccccc2c2nnc(SCC(=O)Nc3ncccn3)nc21	0.1	7.4	8.9	-5.8	31.3*	-3.2
Cc1ccccc1-n1c(SCc2ccccn2)nc2n[nH]c(C)c2c1=N	0.8	17.9	5.2	-93.3	56.8*	12.6
Cc1nn(-c2ccccc2)c(OC(=O)c2cccs2)c1S(=O)(=O)c1ccccc1	-0.7	0.2	80.9*	-6.3	4.3	-3.4
COc1ccc(Cn2c(=O)oc3ccc(C)cc32)cc1OC	0.3	13.3	-1.9	14.9	18.8	39.6*
Cc1ccc(Cl)cc1N1CCN(C(=O)CCC(=O)O)CC1	14.1*	11.1	-0.9	6.0	0.7	/
Cc1ccc(-n2c(SCC(=O)N3CCOCC3)nnc2-c2cccnc2)cc1C	43.7*	3.3	2.8	-3.5	-1.3	14.6
Cc1cc(C(=O)Nc2sc3c(c2C#N)CCC3)no1	0.6	-44.5	-0.8	14.5	2.2	44.8*
O=C(c1cccc(Cl)c1)N1CCN(C(=O)c2ccccc2F)CC1	0.6	/	1.8	/	-0.7	/
COC(=O)c1ccc2c(c1)N(Cc1nc(-c3ccc(Cl)cc3)oc1C)C(=O)C1CCCN21 (configuration not stated)	-0.3	20.7	-1.1	7.6	0.9	2.6
CCOC(=O)c1ccc(COC(=O)c2cc3ccccc3oc2=O)o1	-0.5	3.9	0.7	-20.1	-10.7	0.8
Cc1cc(C)cc(N(CC(=O)NCc2ccco2)S(=O)(=O)c2c(C)noc2C)c1	0.8	15.5	1.1	-1.9	0.0	-6.1
CN(C)S(=O)(=O)c1cccc(CSc2cccc[n+]2[O-])c1	-0.1	5.7	-2.2	-5.1	-4.5	-9.5
S=c1[nH]nc(C23CC4CC(CC(C4)C2)C3)n1Cc1ccco1	0.1	7.6	-1.6	6.1	15.1	2.9
O=C(c1cc2c(=O)oc3ccccc3c2s1)N1CCN(c2ccccn2)CC1	0.1	4.5	0.5	-16.2	-1.9	/
COc1ccccc1C(=O)N1CCN(c2cccc(Cl)c2)CC1	-1.0	40.4*	0.1	28.2	16.5	/
